Laboratory results from ChEMBL document CHEMBL1126160, “Synthesis and structure-activity relationships of 7-diazabicycloalkylquinolones, including danofloxacin, a new quinolone antibacterial agent for veterinary medicine” (J Med Chem, 1992).
In brackets after ≈: the same amount, converted by molar mass.

Columns and labels:
Format in all cases: functional
[1] = system: Actinobacillus pleuropneumoniae; test: In vitro antibacterial activity against anaerobically grown Actinobacillus pleuropneumoniae ([…])
In short: (§1)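 Agar dilution MICs. Anaerobic strains were tested on tryptose agar with 5% bovine blood and incubated 48 h at 39 °C in an anaerobe chamber under N2/CO2/H2 (80:10:10).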

Salmonella enterica = test: In vitro antibacterial activity against aerobically grown Salmonella choleraesuis (58B015)
Staphylococcus aureus = test: In vitro antibacterial activity against aerobically grown Staphylococcus aureus (54B004)
In short: (§2)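 Agar dilution MICs. Aerobic strains were tested on brain heart infusion agar and incubated aerobically at 37 °C for 18–20 h.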

Escherichia coli [2] = test: Escherichia coli DNA cleavage endpoint value which is the minimum amount required (in micro g/mL) to induce detectable cleavage of supercoiled pBR322 substrate to linear form (gyrase); conditions: read-out: MIC
In short: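 DNA gyrase A and B subunits were purified from E. coli overproducers. About 2 units of holoenzyme were incubated with pBR322 in Tris-HCl pH 7.5 containing MgCl2, spermidine, DTT, 0.2 mM ATP, BSA and tRNA. Drug was added as 2-fold serial dilutions, and reactions ran for 60 min at 25 °C. Reactions were stopped with SDS and proteinase K, then run on agarose and stained with ethidium. The endpoint was the lowest concentration giving detectable linear DNA.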

[3] = system: Bordetella bronchiseptica; test: In vitro antibacterial activity against aerobically grown Bordetella bronchiseptica (73A009); in short: as §2
Trueperella pyogenes = test: In vitro antibacterial activity against anaerobically grown Actinomyces pyogenes (14D002); in short: as §1
[4] = In vitro evaluation for antibacterial activity against anaerobically grown Treponema hyodysenteriae (94A007); conditions: Brachyspira hyodysenteriae
[5] = In vitro antibacterial activity against Aerobically grown Pasteurella haemolytica (59B018); conditions: Mannheimia haemolytica; in short: as §2
Phocaeicola vulgatus = test: In vitro antibacterial activity against anaerobically grown Bacteroides vulgatus (78D029); in short: as §1
Clostridium perfringens = test: microbe, parasite or virus in culture
Escherichia coli [6] = test: In vitro antibacterial activity against aerobically grown Escherichia coli (51A538); in short: as §2
Pasteurella multocida = test: In vitro antibacterial activity against aerobically grown Pasteurella multocida (59A006); in short: as §2

SMILES	MIC [1] [µg/mL]	MIC (Salmonella enterica) [µg/mL]	MIC (Staphylococcus aureus) [µg/mL]	minimum concentration inducing gyrase-mediated DNA cleavage (Escherichia coli [2]) [µg/mL]	MIC [3] [µg/mL]	MIC (Trueperella pyogenes) [µg/mL]	MIC [4] [µg/mL]	MIC [5] [µg/mL]	MIC (Phocaeicola vulgatus) [µg/mL]	MIC (Clostridium perfringens) [µg/mL]	MIC (Escherichia coli [6]) [µg/mL]	MIC (Pasteurella multocida) [µg/mL]
CCn1cc(C(=O)O)c(=O)c2cc(F)c(N3CCN4CCC3CC4)c(F)c21.Cl.O	0.05	0.2	0.39	1.56	0.78	> 3.13	1.56	0.2	1.56	0.78	0.2	0.1
Cl.O.O=C(O)c1cn(CCF)c2cc(N3CCN4CCC3CC4)c(F)cc2c1=O	0.02	0.1	0.78	0.39	1.56	> 3.13	1.56	0.02	> 3.13	0.2	0.2	0.05
Cl.O.O=C(O)c1cn(-c2ccc(F)cc2)c2cc(N3CCN4CCC3CC4)c(F)cc2c1=O	0.05	0.2	0.2	0.78	1.56	3.13	0.78	0.1	0.78	0.1	0.2	0.02
CN1C2CC[C@@H]1CCN(c1c(F)cc3c(=O)c(C(=O)O)cn(C4CC4)c3c1F)C2	0.1 (≈ 0.248 µM)	0.1 (≈ 0.248 µM)	0.2 (≈ 0.496 µM)	0.39	> 1.56	1.56 (≈ 3.87 µM)	> 3.13	0.1 (≈ 0.248 µM)	0.78 (≈ 1.93 µM)	0.39 (≈ 0.967 µM)	0.1 (≈ 0.248 µM)	0.02 (≈ 0.0496 µM)
CN1[C@@H]2CC[C@H]1CN(c1c(F)cc3c(=O)c(C(=O)O)cn(C4CC4)c3c1F)C2	0.39 (≈ 1 µM)	0.39 (≈ 1 µM)	0.39 (≈ 1 µM)	0.78	3.13 (≈ 8.04 µM)	1.56 (≈ 4.01 µM)	0.78 (≈ 2 µM)	0.1 (≈ 0.257 µM)	25 (≈ 64.2 µM)	0.78 (≈ 2 µM)	0.2 (≈ 0.514 µM)	0.1 (≈ 0.257 µM)
CCn1cc(C(=O)O)c(=O)c2cc(F)c(N3C[C@H]4CC[C@@H](C3)N4C)c(F)c21	0.2 (≈ 0.53 µM)	1.56 (≈ 4.13 µM)	0.39 (≈ 1.03 µM)	3.12	12.5 (≈ 33.1 µM)	6.25 (≈ 16.6 µM)	6.25 (≈ 16.6 µM)	0.39 (≈ 1.03 µM)	> 25	1.56 (≈ 4.13 µM)	0.78 (≈ 2.07 µM)	0.2 (≈ 0.53 µM)
CN1C[C@@H]2C[C@H]1CN2c1c(F)cc2c(=O)c(C(=O)O)cn(-c3ccc(F)cc3F)c2c1Cl	0.1 (≈ 0.216 µM)	0.39 (≈ 0.841 µM)	0.2 (≈ 0.431 µM)	3.12	> 1.56	3.13 (≈ 6.75 µM)	> 3.13	0.1 (≈ 0.216 µM)	0.78 (≈ 1.68 µM)	0.39 (≈ 0.841 µM)	0.2 (≈ 0.431 µM)	0.01 (≈ 0.0216 µM)
CN1C2CC[C@@H]1CCN(c1cc3c(cc1F)c(=O)c(C(=O)O)cn3-c1ccc(F)cc1)C2	0.78 (≈ 1.77 µM)	> 1.56	0.78 (≈ 1.77 µM)	0.19	> 1.56	> 3.13	0.13 (≈ 0.296 µM)	1.56 (≈ 3.55 µM)	> 3.13	0.39 (≈ 0.887 µM)	1.56 (≈ 3.55 µM)	0.2 (≈ 0.455 µM)
O=C(O)c1cn(C2CC2)c2c(Cl)c(N3C[C@@H]4C[C@H]3CN4)c(F)cc2c1=O	0.005 (≈ 0.0132 µM)	0.02 (≈ 0.0529 µM)	0.2 (≈ 0.529 µM)	0.09	0.39 (≈ 1.03 µM)	0.39 (≈ 1.03 µM)	1.56 (≈ 4.13 µM)	0.005 (≈ 0.0132 µM)	0.1 (≈ 0.265 µM)	0.1 (≈ 0.265 µM)	0.02 (≈ 0.0529 µM)	0.005 (≈ 0.0132 µM)
CCn1cc(C(=O)O)c(=O)c2cc(F)c(N3C[C@@H]4C[C@H]3CN4)cc21	0.39 (≈ 1.18 µM)	0.39 (≈ 1.18 µM)	> 1.56	3.12	1.56 (≈ 4.71 µM)	3.13 (≈ 9.45 µM)	1.56 (≈ 4.71 µM)	0.39 (≈ 1.18 µM)	> 3.13	0.39 (≈ 1.18 µM)	0.78 (≈ 2.35 µM)	0.2 (≈ 0.604 µM)
O=C(O)c1cn(-c2ccc(F)cc2)c2cc(N3C[C@@H]4C[C@H]3CN4)c(F)cc2c1=O	0.1 (≈ 0.252 µM)	0.2 (≈ 0.503 µM)	0.78 (≈ 1.96 µM)	1.56	> 1.56	3.13 (≈ 7.88 µM)	1.56 (≈ 3.93 µM)	0.1 (≈ 0.252 µM)	3.13 (≈ 7.88 µM)	0.2 (≈ 0.503 µM)	0.1 (≈ 0.252 µM)	0.02 (≈ 0.0503 µM)
C=Cn1cc(C(=O)O)c(=O)c2cc(F)c(N3CC[C@H]4CCC(C3)N4C)cc21	0.78 (≈ 2.1 µM)	1.56 (≈ 4.2 µM)	1.56 (≈ 4.2 µM)	6.25	1.56 (≈ 4.2 µM)	> 3.13	3.13 (≈ 8.43 µM)	1.56 (≈ 4.2 µM)	> 3.13	0.78 (≈ 2.1 µM)	0.78 (≈ 2.1 µM)	0.2 (≈ 0.538 µM)
O=C(O)c1cn(-c2ccc(F)cc2F)c2c(F)c(N3C[C@@H]4C[C@H]3CN4)c(F)cc2c1=O	0.02 (≈ 0.0462 µM)	0.1 (≈ 0.231 µM)	0.39 (≈ 0.9 µM)	0.78	1.56 (≈ 3.6 µM)	0.78 (≈ 1.8 µM)	3.13 (≈ 7.22 µM)	0.05 (≈ 0.115 µM)	1.56 (≈ 3.6 µM)	0.2 (≈ 0.462 µM)	0.05 (≈ 0.115 µM)	0.01 (≈ 0.0231 µM)
